Measured values reported in ChEMBL document CHEMBL1687757, “Many chromosomal genes modulate MarA-mediated multidrug resistance in Escherichia coli” (2010).
≈ marks a conversion by molar mass, not a printed value.

How the values were obtained:
Format in all cases: functional
[1] = tested on: Escherichia coli; assay: Antibacterial activity against MarA-deficient Escherichia coli CR2000 after 20 hrs by Etest method; conditions: CR2000, 20 h
Summary of the method: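 Overnight LB-grown cultures (37°C, agitation) of the ΔmarRA strain (BW25113 background) tested on Mueller-Hinton plates with Etest strips per manufacturer's instructions. MIC read after 20 h at 37°C.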

[2] = tested on: Escherichia coli; assay: Antibacterial activity against marA-overproducing Escherichia coli CR1000 harboring inactivated yfdG gene assessed as MarA-mediated multidrug resistance level by measuring fold change in MIC relative to MarA-deficient Escherichia coli CR2000
Summary of the method: (§1)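 Each inactivated gene was transferred into both the ΔmarR (CR1000) and the ΔmarRA (CR2000) BW25113 backgrounds. Each derivative was grown overnight in LB and tested by Etest on Mueller-Hinton plates, read after 20 h at 37°C, against cefoxitin, norfloxacin, chloramphenicol and minocycline. The MarA-mediated level compares the MIC in the ΔmarR derivative with the MIC in the matching ΔmarRA derivative.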

[3] = tested on: Escherichia coli; assay: Antibacterial activity against marA-overproducing Escherichia coli CR1000 harboring inactivated tolC gene assessed as MarA-mediated multidrug resistance level by measuring fold decrease in MIC relative to MarA-deficient Escherichia coli CR2000; design: scale not given: the % may be the effect or the level left; summary of the method: as §1
[4] = tested on: Escherichia coli; assay: Antibacterial activity against marA-overproducing Escherichia coli CR1000 harboring inactivated maoC gene assessed as MarA-mediated multidrug resistance level by measuring fold change in MIC relative to MarA-deficient Escherichia coli CR2000; summary of the method: as §1
[5] = tested on: Escherichia coli; assay: Antibacterial activity against marA-overproducing Escherichia coli CR1000 harboring inactivated alx gene assessed as MarA-mediated multidrug resistance level by measuring fold change in MIC relative to MarA-deficient Escherichia coli CR2000; summary of the method: as §1
[6] = tested on: Escherichia coli; assay: Antibacterial activity against marA-overproducing Escherichia coli CR1000 harboring inactivated ynfE gene assessed as MarA-mediated multidrug resistance level by measuring fold change in MIC relative to MarA-deficient Escherichia coli CR2000; summary of the method: as §1
[7] = tested on: Escherichia coli; assay: Antibacterial activity against marA-overproducing Escherichia coli CR1000 harboring inactivated pcnB gene assessed as MarA-mediated multidrug resistance level by measuring fold decrease in MIC relative to MarA-deficient Escherichia coli CR2000; design: scale not given: the % may be the effect or the level left; summary of the method: as §1
[8] = tested on: Escherichia coli; assay: Antibacterial activity against marA-overproducing Escherichia coli CR1000 harboring inactivated mhpT gene assessed as MarA-mediated multidrug resistance level by measuring fold change in MIC relative to MarA-deficient Escherichia coli CR2000; summary of the method: as §1
[9] = tested on: Escherichia coli; assay: Antibacterial activity against MarA-overexpressing Escherichia coli CR1000 after 20 hrs by Etest method; conditions: CR1000, 20 h
Summary of the method: (§2)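 MICs by Etest strips on Mueller-Hinton plates, following the manufacturer's specifications. Cells came from overnight liquid cultures in LB at 37°C with agitation. Plates were read after 20 h at 37°C. Antibiotics tested were cefoxitin, norfloxacin, chloramphenicol and minocycline.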

[10] = tested on: Escherichia coli; assay: Antibacterial activity against marA-overproducing Escherichia coli CR1000 harboring inactivated yibLp gene assessed as MarA-mediated multidrug resistance level by measuring fold change in MIC relative to MarA-deficient Escherichia coli CR2000; summary of the method: as §1
[11] = tested on: Escherichia coli; assay: Antibacterial activity against marA-overproducing Escherichia coli CR1000 harboring inactivated degP gene assessed as MarA-mediated multidrug resistance level by measuring fold change in MIC relative to MarA-deficient Escherichia coli CR2000; summary of the method: as §1
[12] = tested on: Escherichia coli; assay: Antibacterial activity against marA-overproducing Escherichia coli CR1000 harboring inactivated yniDp gene assessed as MarA-mediated multidrug resistance level by measuring fold change in MIC relative to MarA-deficient Escherichia coli CR2000; summary of the method: as §1
[13] = tested on: Escherichia coli; assay: Antibacterial activity against marA-overproducing Escherichia coli CR1000 harboring inactivated damX gene assessed as MarA-mediated multidrug resistance level by measuring fold decrease in MIC relative to MarA-deficient Escherichia coli CR2000; design: scale not given: the % may be the effect or the level left; summary of the method: as §1
[14] = tested on: Escherichia coli; assay: Antibacterial activity against marA-overproducing Escherichia coli CR1000 harboring inactivated ompR gene assessed as MarA-mediated multidrug resistance level by measuring fold change in MIC relative to MarA-deficient Escherichia coli CR2000; summary of the method: as §1
[15] = tested on: Escherichia coli; assay: Antibacterial activity against marA-overproducing Escherichia coli CR1000 harboring inactivated recD gene assessed as MarA-mediated multidrug resistance level by measuring fold change in MIC relative to MarA-deficient Escherichia coli CR2000; summary of the method: as §1
[16] = tested on: Escherichia coli; assay: Antibacterial activity against marA-overproducing Escherichia coli CR1000 harboring inactivated treC gene assessed as MarA-mediated multidrug resistance level by measuring fold change in MIC relative to MarA-deficient Escherichia coli CR2000; summary of the method: as §1
[17] = tested on: Escherichia coli; assay: Antibacterial activity against wild-type Escherichia coli BW25113 after 20 hrs by Etest method; conditions: BW25113, 20 h; summary of the method: as §2
[18] = tested on: Escherichia coli; assay: Antibacterial activity against marA-overproducing Escherichia coli CR1000 harboring inactivated metV gene assessed as MarA-mediated multidrug resistance level by measuring fold change in MIC relative to MarA-deficient Escherichia coli CR2000; summary of the method: as §1
[19] = tested on: Escherichia coli; assay: Antibacterial activity against marA-overproducing Escherichia coli CR1000 harboring inactivated cspGp gene assessed as MarA-mediated multidrug resistance level by measuring fold change in MIC relative to MarA-deficient Escherichia coli CR2000; summary of the method: as §1
[20] = tested on: Escherichia coli; assay: Antibacterial activity against marA-overproducing Escherichia coli CR1000 harboring inactivated crp gene assessed as MarA-mediated multidrug resistance level by measuring fold change in MIC relative to MarA-deficient Escherichia coli CR2000; summary of the method: as §1
[21] = tested on: Escherichia coli; assay: Antibacterial activity against marA-overproducing Escherichia coli CR1000 harboring inactivated nikD gene assessed as MarA-mediated multidrug resistance level by measuring fold change in MIC relative to MarA-deficient Escherichia coli CR2000; summary of the method: as §1
[22] = tested on: Escherichia coli; assay: Antibacterial activity against marA-overproducing Escherichia coli CR1000 harboring inactivated appA gene assessed as MarA-mediated multidrug resistance level by measuring fold change in MIC relative to MarA-deficient Escherichia coli CR2000; summary of the method: as §1
[23] = tested on: Escherichia coli; assay: Antibacterial activity against marA-overproducing Escherichia coli CR1000 harboring inactivated cyaA gene assessed as MarA-mediated multidrug resistance level by measuring fold decrease in MIC relative to MarA-deficient Escherichia coli CR2000; design: scale not given: the % may be the effect or the level left; summary of the method: as §1
[24] = tested on: Escherichia coli; assay: Antibacterial activity against marA-overproducing Escherichia coli CR1000 harboring inactivated acrB gene assessed as MarA-mediated multidrug resistance level by measuring fold decrease in MIC relative to MarA-deficient Escherichia coli CR2000; design: scale not given: the % may be the effect or the level left; summary of the method: as §1
[25] = tested on: Escherichia coli; assay: Ratio of MIC for marA-overproducing Escherichia coli CR1000 to MIC for MarA-deficient Escherichia coli CR2000
Summary of the method: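 MICs measured by Etest on Mueller-Hinton plates, read after 20 h at 37°C, for the ΔmarR strain (constitutive chromosomal marA overexpression) and the ΔmarRA strain (BW25113 background), both grown overnight in LB at 37°C. MarA-mediated MDR expressed as the ΔmarR/ΔmarRA MIC ratio.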

[26] = tested on: Escherichia coli; assay: Antibacterial activity against marA-overproducing Escherichia coli CR1000 harboring inactivated acrA gene assessed as MarA-mediated multidrug resistance level by measuring fold decrease in MIC relative to MarA-deficient Escherichia coli CR2000; design: scale not given: the % may be the effect or the level left; summary of the method: as §1
[27] = tested on: Escherichia coli; assay: Antibacterial activity against marA-overproducing Escherichia coli CR1000 harboring inactivated hns gene assessed as MarA-mediated multidrug resistance level by measuring fold decrease in MIC relative to MarA-deficient Escherichia coli CR2000; design: scale not given: the % may be the effect or the level left; summary of the method: as §1
[28] = tested on: Escherichia coli; assay: Antibacterial activity against marA-overproducing Escherichia coli CR1000 harboring inactivated metL gene assessed as MarA-mediated multidrug resistance level by measuring fold change in MIC relative to MarA-deficient Escherichia coli CR2000; summary of the method: as §1

CN(C)c1ccc(O)c2c1C[C@H]1C[C@H]3[C@H](N(C)C)C(O)=C(C(N)=O)C(=O)[C@@]3(O)C(O)=C1C2=O [MINOCYCLINE]
MIC [1]: 2.4 µg/mL (≈ 5.25 µM) | Activity [2]: 65% | Activity [3]: 40% | Activity [4]: 40% | Activity [5]: 65% | Activity [6]: 100% | Activity [7]: 30% | Activity [8]: 100% | MIC [9]: 4.9 µg/mL (≈ 10.7 µM) | Activity [10]: 100% | Activity [11]: 100% | Activity [12]: 50% | Activity [13]: 30% | Activity [14]: 100% | Activity [15]: 65% | Activity [16]: 100% | MIC [17]: 3.3 µg/mL (≈ 7.21 µM) | Activity [18]: 65% | Activity [19]: 75% | Activity [20]: 38% | Activity [21]: 125% | Activity [22]: 100% | Activity [23]: 32% | Activity [24]: 40% | Ratio [25]: 2 | Activity [26]: 40% | Activity [27]: 35% | Activity [28]: 100%

CO[C@@]1(NC(=O)Cc2cccs2)C(=O)N2C(C(=O)O)=C(COC(N)=O)CS[C@@H]21 [CEFOXITIN]
MIC [1]: 3.2 µg/mL (≈ 7.49 µM) | Activity [2]: 68% | Activity [3]: 0% | Activity [4]: 100% | Activity [6]: 94% | Activity [7]: 10% | Activity [8]: 68% | MIC [9]: 10.6 µg/mL (≈ 24.8 µM) | Activity [10]: 68% | Activity [11]: 94% | Activity [12]: 94% | Activity [13]: 40% | Activity [14]: 67% | Activity [15]: 80% | Activity [16]: 94% | MIC [17]: 4 µg/mL (≈ 9.36 µM) | Activity [18]: 74% | Activity [19]: 54% | Activity [20]: 21% | Activity [21]: 68% | Activity [22]: 68% | Activity [23]: 43% | Activity [24]: 6% | Ratio [25]: 3.3 | Activity [26]: 16% | Activity [27]: 19% | Activity [28]: 120%

CCn1cc(C(=O)O)c(=O)c2cc(F)c(N3CCNCC3)cc21 [NORFLOXACIN]
MIC [1]: 0.07 µg/mL (≈ 0.219 µM) | Activity [2]: 91% | Activity [3]: 0% | Activity [4]: 61% | Activity [5]: 68% | Activity [6]: 68% | Activity [7]: 23% | Activity [8]: 91% | MIC [9]: 0.21 µg/mL (≈ 0.658 µM) | Activity [10]: 68% | Activity [11]: 91% | Activity [12]: 77% | Activity [13]: 46% | Activity [14]: 77% | Activity [15]: 77% | Activity [16]: 46% | MIC [17]: 0.09 µg/mL (≈ 0.282 µM) | Activity [18]: 91% | Activity [19]: 91% | Activity [20]: 33% | Activity [21]: 68% | Activity [22]: 84% | Activity [23]: 41% | Activity [24]: 9% | Ratio [25]: 3.1 | Activity [26]: 0% | Activity [27]: 23% | Activity [28]: 91%

O=C(N[C@H](CO)[C@H](O)c1ccc([N+](=O)[O-])cc1)C(Cl)Cl [CHLORAMPHENICOL]
MIC [1]: 8.1 µg/mL (≈ 25.1 µM) | Activity [2]: 93% | Activity [3]: 0% | Activity [4]: 75% | Activity [5]: 100% | Activity [6]: 93% | Activity [7]: 33% | Activity [8]: 100% | MIC [9]: 23.9 µg/mL (≈ 74 µM) | Activity [10]: 50% | Activity [11]: 50% | Activity [12]: 125% | Activity [13]: 50% | Activity [14]: 93% | Activity [15]: 50% | Activity [16]: 85% | MIC [17]: 10.7 µg/mL (≈ 33.1 µM) | Activity [18]: 75% | Activity [19]: 93% | Activity [20]: 29% | Activity [21]: 50% | Activity [22]: 93% | Activity [23]: 46% | Activity [24]: 8% | Ratio [25]: 3 | Activity [26]: 8% | Activity [27]: 20% | Activity [28]: 100%
